This experiment addresses Protein-arginine deiminase type-4 (Homo sapiens) (UniProt Q9UM07). Put plainly: human PAD4 inhibitor potency, late-stage follow-up, biochemical, colorimetric substrate assay, assay provider data, 0-50 µM (AID 588416). Particulars: recombinant PAD4, BAEE substrate, citrulline colorimetric absorbance. The gist of the method:
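System – recombinant PAD4 · Input – 0.2 µM PAD4 · Incubation – 15 min + 15 min at 37 °C · Replication – duplicates · Doses – 7-point series, top 50 µM · Reagent – 10 mM BAEE substrate · Measure – IC50 from curve fit, citrulline quantified via citrulline standard curve · Measured by – colorimetric citrulline absorbance at 540 nm, diacetyl monoxime–thiosemicarbazide development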

Calls of active or inactive are those of the source.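 How the source made its calls: active means IC50 at or below 1000 nM; inactive means IC50 above 1000 nM.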

Protein-arginine deiminase type-4 (Homo sapiens), sequence (Q9UM07 whole entry, looked up): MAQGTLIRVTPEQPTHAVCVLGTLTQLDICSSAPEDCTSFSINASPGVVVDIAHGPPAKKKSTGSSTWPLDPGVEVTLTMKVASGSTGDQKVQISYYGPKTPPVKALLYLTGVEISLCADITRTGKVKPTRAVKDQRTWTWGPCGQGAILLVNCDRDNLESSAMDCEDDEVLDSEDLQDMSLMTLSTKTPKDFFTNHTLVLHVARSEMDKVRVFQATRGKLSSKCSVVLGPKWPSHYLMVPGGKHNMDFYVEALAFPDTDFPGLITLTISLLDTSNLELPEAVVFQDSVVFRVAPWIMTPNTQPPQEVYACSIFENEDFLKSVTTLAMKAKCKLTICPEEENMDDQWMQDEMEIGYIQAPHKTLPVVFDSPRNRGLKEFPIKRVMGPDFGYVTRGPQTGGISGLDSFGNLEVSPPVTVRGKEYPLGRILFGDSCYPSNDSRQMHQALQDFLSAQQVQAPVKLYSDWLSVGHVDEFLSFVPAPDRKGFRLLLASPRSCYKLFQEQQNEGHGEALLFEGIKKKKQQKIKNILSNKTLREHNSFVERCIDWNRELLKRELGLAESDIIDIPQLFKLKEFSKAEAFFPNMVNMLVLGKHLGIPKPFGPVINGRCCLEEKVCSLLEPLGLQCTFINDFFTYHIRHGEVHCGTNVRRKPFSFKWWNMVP

In the case of `O=C1C=C(Br)C(=O)c2ncccc21`, the IC50 entry was “inactive”.

These data come from PubChem BioAssay AID588416 (The Scripps Research Institute Molecular Screening Center, 2011).
